# KDM4C inh – blocks human GASC-1 (KDM4C) demethylase activity; GST-KDM4C 2-372, H3K9me3 peptide, LANCE TR-FRET; Q9H3R0; 0.15% of 96,000 active; inhibition, % at 12.5 µM;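 active = mean replicate inhibition above about 25%, with at least 55% of replicates also reaching it, limit read from the data, passing the limit was not always enough; inconclusive = only one of those two conditions met; inactive = neither condition met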
#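 Test system: N-terminal GST-fused human GASC-1 (KDM4C) fragment, residues 2-372; quantity: GASC-1 enzyme at 10 nM final in reaction; dosing: single dose; schedule: 30 min demethylation and 1 h detection at room temperature; signal: LANCE TR-FRET, excitation 340 nm, emissions 618 and 671 nm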
# T cruzi growth-1 – blocks T. cruzi growth in NIH3T3 culture | inhibition, % at 8.34 µM | T. cruzi beta-gal in NIH3T3, GalScreen luminescence, 90 h | AID 624255 | 5.9% of 77,000 active;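 active = mean inhibition above about 93%, with at least 55% of replicates each passing it, limit read from the data, passing the limit was not always enough; inconclusive = only one of those two conditions holds; inactive = neither condition holds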
# IDH1 R132H inh – inhibitors of human IDH1 R132H; IDH1 R132H reductase, diaphorase/resazurin fluorescence, 60 min; inhibition, % at 10 µM; O75874; 0.18% of 70,000 active; in the data active = inhibition above about 34%; inconclusive = no clear call, values can overlap the other calls; inactive = below about 11%;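 also: 0% = DMSO and 100% = no enzyme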
# Target sequence (O75874 whole entry R132H): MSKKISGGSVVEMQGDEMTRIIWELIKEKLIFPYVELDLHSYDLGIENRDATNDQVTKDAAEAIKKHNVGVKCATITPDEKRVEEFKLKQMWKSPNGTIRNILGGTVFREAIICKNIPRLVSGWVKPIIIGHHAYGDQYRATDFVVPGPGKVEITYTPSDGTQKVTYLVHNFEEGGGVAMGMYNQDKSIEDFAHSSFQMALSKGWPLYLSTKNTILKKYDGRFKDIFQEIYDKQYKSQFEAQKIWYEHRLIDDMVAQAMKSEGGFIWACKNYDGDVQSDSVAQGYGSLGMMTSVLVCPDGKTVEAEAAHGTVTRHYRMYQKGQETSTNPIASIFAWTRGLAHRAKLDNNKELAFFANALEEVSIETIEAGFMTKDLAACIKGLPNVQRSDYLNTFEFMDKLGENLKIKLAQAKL
# T cruzi growth-2 – inhibitors of T. cruzi proliferation; 72% of 5,600 active; T. cruzi beta-gal in NIH3T3, GalScreen luminescence, 90 h; shares compounds with T cruzi growth-1; inhibition, % at 8.35 µM;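 active = mean replicate inhibition above about 95% and at least 55% of replicates individually reaching it, limit read from the data; inconclusive = only one of the two criteria is met; inactive = neither criterion is met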
# T cruzi growth-3 – Trypanosoma cruzi proliferation inhibition; shares compounds with T cruzi growth-1; T. cruzi beta-gal in NIH3T3, GalScreen luminescence, 90 h; inhibition, % at 2.09 µM; 21% of 5,600 active; AID 651740;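 active = mean inhibition above about 95%, with at least 55% of replicates also reaching it, limit read from the data; inconclusive = meets just one of the two conditions; inactive = meets neither condition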;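 also: plate controls were neutral control median for no effect and positive control median for full effect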
# 3T3 cytotox – cytotoxicity in mouse NIH/3T3 fibroblasts. shares compounds with T cruzi growth-1. NIH/3T3 viability, CellTiter-Glo ATP luminescence, 90 h. cytotoxicity (signal decrease), % at 8.35 µM. 14% of 5,600 active. AID 651742;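 active = mean signal decrease across replicates above about 35% based on untreated-well scatter, with enough replicates individually passing, limit read from the data; inconclusive = no rule stated though some were filed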;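 also: 0% = median of neutral control wells and 100% = median of positive control wells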
# NIH3T3 tox 2 – kills mouse NIH/3T3 fibroblasts. shares compounds with T cruzi growth-1. NIH/3T3 viability, CellTiter-Glo ATP luminescence, 90 h. inhibition, % at 24.9 µM. 56% of 5,600 active. AID 651744;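 active = mean loss of cell viability signal at or above a set limit, and enough replicates individually reaching it; inconclusive = meets only the mean limit or only the replicate share; inactive = meets neither condition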;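 also: 0% = median of neutral control wells and 100% = median of positive control wells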
# * hit, by the source's call; ? = inconclusive; . = no result shown. The full list was thinned out, with hits kept by preference.
SMILES,KDM4C inh,T cruzi growth-1,IDH1 R132H inh,T cruzi growth-2,T cruzi growth-3,3T3 cytotox,NIH3T3 tox 2
O=C(CSc1ncn(-c2ccccc2)n1)Nc1ccc(Cl)cc1Cl,.,.,0,.,.,.,.
COC(=O)c1ccccc1NC(=O)CN(C)S(=O)(=O)c1cc(Cl)ccc1Cl,.,.,0,.,.,.,.
CC(NS(=O)(=O)c1ccc(Cl)cc1)C(=O)Nc1c(F)cccc1F (stereo not given),.,.,0,.,.,.,.
O=C(c1ccncc1)N1CC[C@H]2[C@H](CO)Nc3ccc(-c4ccc(F)cc4)cc3[C@H]21,-2,99*,.,94,34,-12,3
CSc1ccccc1-n1nnnc1SCCSc1ccccc1-n1nnnc1SC,.,.,0,.,.,.,.
C[C@@H]1CN([C@@H](C)CO)C(=O)c2c(c3ccccc3n2C)-c2ccccc2CO[C@H]1CN(C)S(=O)(=O)c1ccccc1F,-2,70,.,.,.,.,.
Cc1nc(SCC(=O)Nc2ccccc2)n[nH]1,.,.,0,.,.,.,.
Cc1ccc(CCN=c2c([N+](=O)[O-])nn(-c3ccc4c(c3)OCCO4)n2O)cc1,.,.,2,.,.,.,.
OC[C@@H]1[C@H](c2ccc(C#CC3(O)CCCC3)cc2)[C@@H]2CN(Cc3cncnc3)CCCCN12,-2,?,.,98*,46,1,-2
CC(C)C#Cc1ccc2c(c1)O[C@H](CN(C)Cc1cccnc1)[C@H](C)CN([C@H](C)CO)S2(=O)=O,2,78,.,.,.,.,.
Cc1ccc(S(=O)(=O)N(CCC#N)CCC#N)cc1,.,.,0,.,.,.,.
COCC(=O)N1[C@H](C#N)[C@H](c2ccccc2)[C@H]1CO,-6,86,.,.,.,.,.
OC[C@@H]1[C@H](c2ccc(-c3ccc(F)cc3)cc2)[C@@H]2CN(CCC(F)(F)F)CCCCN12,-1,?,.,105*,95,40*,105*
OC[C@@H]1[C@@H](c2ccc(C#CC3(O)CCCC3)cc2)[C@H]2CN(Cc3ccncc3)CCCCN12,2,-66,.,.,.,.,.
COc1cccc(NC(=O)N(C)C[C@H]2Oc3ncc(C#Cc4cccnc4)cc3C(=O)N([C@H](C)CO)C[C@H]2C)c1,0,6,-2,.,.,.,.
Cc1cccc(-c2ccc([C@H]3[C@H]4CN(C(=O)c5cccnc5)CCCCN4[C@H]3CO)cc2)c1,2,109*,.,?,27,12,26*
CC(C)(C)c1ccc(OCC(=O)Nc2cccc(C(=O)O)c2)cc1,.,.,0,.,.,.,.
C[C@@H]1CCCCO[C@@H](CN(C)C(=O)Nc2ccc(C(F)(F)F)cc2)[C@@H](C)CN([C@H](C)CO)C(=O)c2cc(NC(=O)Cc3ccccc3)ccc2O1,-2,?,.,108*,35,6,19
COc1cc([N+](=O)[O-])ccc1NC(=O)c1ccccc1OCC(=O)NC(C)(C)C,.,.,0,.,.,.,.
C[C@H]1CCCCO[C@H](CN(C)Cc2ccc(C(F)(F)F)cc2)[C@@H](C)CN([C@@H](C)CO)C(=O)c2cc(NC(=O)Nc3ccc(F)cc3)ccc2O1,-1,91,.,.,.,.,.
C[C@@H]1CN([C@H](C)CO)C(=O)c2cccc(NC(=O)Nc3ccc(C(F)(F)F)cc3)c2O[C@@H]1CN(C)Cc1ccccc1,-2,34,.,.,.,.,.
CCCC#Cc1ccc2c(c1)O[C@H](CN(C)C(=O)C1CCC1)[C@@H](C)CN([C@H](C)CO)S2(=O)=O,2,?,0,?,42,-11,4
Cc1noc(C)c1S(=O)(=O)N(C)C[C@H]1OCCCC[C@@H](C)Oc2ccc(NC(=O)Nc3ccc4c(c3)OCO4)cc2C(=O)N([C@H](C)CO)C[C@@H]1C,1,103*,0,?,13,26,45*
C[C@@H]1CCCCO[C@@H](CN(C)C(=O)Nc2ccc(F)cc2)[C@H](C)CN([C@@H](C)CO)C(=O)c2cc(NC(=O)Cc3ccccc3)ccc2O1,-1,84,1,.,.,.,.
CCCC#Cc1ccc([C@H]2[C@H]3CN(Cc4ccncc4)CCCCN3[C@H]2CO)cc1,-1,95*,.,105*,56,42*,81*
SMILES,KDM4C inh,T cruzi growth-1,IDH1 R132H inh,T cruzi growth-2,T cruzi growth-3,3T3 cytotox,NIH3T3 tox 2
CC(=O)c1ccc(OC(=O)CCCN2C(=O)c3ccccc3C2=O)cc1,.,.,1,.,.,.,.
COc1cccc(S(=O)(=O)N(C)C[C@H]2Oc3ncc(C#CC(C)C)cc3C(=O)N([C@H](C)CO)C[C@H]2C)c1,1,74,.,.,.,.,.
C[C@@H]1CCCCO[C@@H](CN(C)S(=O)(=O)c2ccccc2)[C@@H](C)CN([C@@H](C)CO)C(=O)c2cc(NS(=O)(=O)c3ccc(Cl)cc3)ccc2O1,1,118*,.,101*,74,5,18
C[C@H]1CCCCO[C@H](CN(C)C(=O)Nc2cccc3ccccc23)[C@@H](C)CN([C@@H](C)CO)C(=O)c2cc(NS(=O)(=O)c3cccs3)ccc2O1,0,102*,.,93,66,-10,-3
CCOC(=O)c1c(NC(=O)COc2ccc(C)cc2Br)sc(C)c1C,.,.,0,.,.,.,.
C[C@H]1CN([C@@H](C)CO)C(=O)c2cc(C3=CCCCC3)cnc2O[C@H]1CN(C)C(=O)Nc1ccc(F)cc1,18,68,-3,.,.,.,.
CNC[C@H]1Oc2cc(C#Cc3ccc(OC)cc3)ccc2S(=O)(=O)N([C@H](C)CO)C[C@@H]1C,-1,109*,-3,98*,?,39*,105*
C[C@H]1CN([C@@H](C)CO)S(=O)(=O)c2ccc(C#CC3CC3)cc2O[C@H]1CN(C)C(=O)C1CCCCC1,1,100*,.,106*,84,13,51*
Cc1cc2nc(-c3ccc(C)c(NC(=O)COc4ccc([N+](=O)[O-])cc4)c3)oc2cc1C,.,.,2,.,.,.,.
COc1ccc(S(=O)(=O)Nc2ccc3c(c2)CC(=O)N([C@@H](C)CO)C[C@@H](C)[C@@H](CN(C)Cc2ccc4c(c2)OCO4)O3)cc1,-1,52,1,.,.,.,.
C[C@H](CO)N1C[C@H](C)[C@@H](CN(C)C(=O)CN2CCOCC2)Oc2ncc(-c3cncnc3)cc2C1=O,1,?,-1,-8,14,-2,-4
CN(C)c1nc(OCC(=O)Nc2ccc(Cl)cc2)nc(N(C)C)n1,.,.,1,.,.,.,.
Cc1ccccc1S(=O)(=O)N1CCCCN2[C@H](CO)[C@H](c3ccc(-c4ccccc4)cc3)[C@@H]2C1,.,94,.,.,.,.,.
COc1ccc(Cl)cc1NC(=O)CN(c1ccc(I)cc1)S(C)(=O)=O,.,.,0,.,.,.,.
C[C@H]1CN([C@@H](C)CO)S(=O)(=O)c2ccc(C#CC(C)(C)O)cc2O[C@H]1CN(C)Cc1ccccc1,.,77,.,.,.,.,.
C[C@H]1CN([C@@H](C)CO)S(=O)(=O)c2ccc(C3=CCCC3)cc2O[C@H]1CN(C)Cc1ccncc1,4,105*,1,102*,92,19,31*
C[C@@H]1CCCCO[C@H](CN(C)Cc2ccccc2)[C@@H](C)CN([C@@H](C)CO)C(=O)c2cc(NC(=O)c3ccncc3)ccc2O1,-1,98*,3,16,-36,-18,-25
C[C@@H]1CCC2C(C)(C)CCC[C@@]2(C)[C@@]1(O)CC/C(=C\CO)CO (stereo not given in full),.,.,0,.,.,.,.
CC(C(=O)Nc1cc(Cl)ccc1O)N1C(=O)c2ccccc2C1=O (stereo not given),.,.,-1,.,.,.,.
C/C=C/[C@H](CC(=O)N1Cc2ccccc2C[C@H]1CO)[Si](C)(C)c1ccc(OC)cc1,.,.,-1,.,.,.,.

# High-throughput results as filed in PubChem BioAssay.
